Assay [1] has as its target T1, Deoxyuridine 5'-triphosphate nucleotidohydrolase, mitochondrial (Homo sapiens, UniProt P33316).
T1 sequence (P33316 whole entry): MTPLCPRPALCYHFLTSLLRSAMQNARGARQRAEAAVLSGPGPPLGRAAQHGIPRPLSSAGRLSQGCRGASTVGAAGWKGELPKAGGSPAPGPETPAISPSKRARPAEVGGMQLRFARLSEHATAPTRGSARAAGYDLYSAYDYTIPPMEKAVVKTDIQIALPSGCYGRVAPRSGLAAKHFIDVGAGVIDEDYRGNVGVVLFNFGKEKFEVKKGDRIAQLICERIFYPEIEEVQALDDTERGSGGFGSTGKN
In words: Inhibitory constant against human deoxyuridine 5'-triphosphate nucleotidohydrolase expressed in Escherichia coli BL21 (DE3) cells. The method in brief: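 Human dUTPase expressed in E. coli BL21(DE3) and purified like the Plasmodium enzyme (phosphocellulose, then gel filtration). dUTP hydrolysis followed continuously by stopped-flow as pH-indicator absorbance (cresol red/bicine, 50:2000 µM, 573 nm). Apparent KM from integrated Michaelis-Menten fits at each inhibitor concentration; Ki from linear KMapp versus [I].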

Assay [2] deals with L6. In words: In vitro cytotoxicity aganist rat skeletal myoblasts (L-6 cells) after 72 hours. Type of assay: functional, cell-based. The following applies: L6, 72 h. In short, it runs like this: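 L-6 rat skeletal myoblasts seeded at 4 × 10^4 cells/mL in RPMI 1640 with 10% FBS and 2 mM L-glutamine. After 24 h, medium replaced with a serial drug dilution, then 72 h at 37 °C, 5% CO2. Alamar Blue added for a further 2-4 h. Fluorescence read at ex 536/em 588 nm. Run twice independently, in duplicate.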

Assay [3] deals with Trypanosoma brucei rhodesiense. As to the kind of experiment: Inhibitory constant against Trypanosoma brucei rhodesiense upon incubation with the compound at 37 degrees C under a 5% CO2 atmosphere for 72 hours. It is filed as functional, organism-based.
Assay [4] has as its system Leishmania donovani. In words: In vitro growth inhibitory activity against Leishmania donovani amastigotes at 37 degrees C under a 5% CO2 atmosphere for 96 hours. Type of assay: functional, organism-based. In short, it runs like this:
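Mouse peritoneal macrophages in RPMI 1640 with 10% heat-inactivated FBS, infected after 24 h with L. donovani amastigotes at 3:1 (amastigote:macrophage). Free amastigotes washed out at 4 h. Next day, drug-containing medium added for 96 h at 37 °C, 5% CO2. Slides methanol-fixed and Giemsa-stained. Percentage of infected macrophages scored microscopically versus control; IC50 by linear regression. Twice independently, in duplicate.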

Assay [5] relates to Trypanosoma cruzi. In words: In vitro growth inhibitory activity against Trypanosoma cruzi in rat L-6 cells upon incubation at 37 degrees C in 5% CO2 atmosphere for 4 days. It is filed as functional, organism-based. The following applies: L6, 96 h. The method in brief:
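L-6 cells seeded at 2000 cells/well in RPMI 1640 with 10% FBS and 2 mM L-glutamine. After 24 h, 5000 T. cruzi Tulahuen C2C4 LacZ trypomastigotes added with serial drug dilutions, then 4 days at 37 °C, 5% CO2. CPRG/Nonidet substrate added and colour read at 540 nm after 2-4 h. IC50 from sigmoidal curve. Twice independently, in duplicate.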

Assay [6] concerns the target T2, dUTP pyrophosphatase (Plasmodium falciparum 3D7) (UniProt Q8II92).
T2 sequence (whole entry): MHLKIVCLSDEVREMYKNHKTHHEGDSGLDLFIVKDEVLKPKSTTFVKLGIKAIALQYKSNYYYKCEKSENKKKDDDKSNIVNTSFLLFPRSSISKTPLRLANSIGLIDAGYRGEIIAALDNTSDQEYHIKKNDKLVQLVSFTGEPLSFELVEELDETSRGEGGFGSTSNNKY
In words: Selectivity index for Plasmodium falciparum deoxyuridine 5'-triphosphate nucleotidohydrolase defined as (Ki Human)/(Ki Plasmodium falciparum). The method in brief:
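Ratio of human dUTPase Ki to P. falciparum dUTPase Ki. Both Ki values came from stopped-flow pH-indicator assays following dUTP hydrolysis, with Ki derived from the dependence of apparent KM on inhibitor concentration.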

Assay [7] has as its target T3, dUTP pyrophosphatase (Leishmania major, UniProt O15826).
T3 sequence (O15826 whole entry): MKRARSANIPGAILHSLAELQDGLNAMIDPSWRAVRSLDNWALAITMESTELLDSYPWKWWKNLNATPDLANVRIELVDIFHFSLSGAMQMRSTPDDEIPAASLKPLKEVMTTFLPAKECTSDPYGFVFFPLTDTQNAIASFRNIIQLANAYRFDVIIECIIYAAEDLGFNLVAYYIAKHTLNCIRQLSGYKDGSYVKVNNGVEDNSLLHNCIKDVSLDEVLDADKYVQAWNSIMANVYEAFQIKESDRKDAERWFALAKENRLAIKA
In words: Inhibitory constant against Leishmania major deoxyuridine 5'-triphosphate nucleotidohydrolase.

The test system of assay [8] is Plasmodium falciparum. In words: In vitro inhibitory activity against Plasmodium falciparum as [3H]hypoxanthine (50 uL) incorporation at 37C. Type of assay: functional, organism-based.
The target of assay [9] is T4, dUTP pyrophosphatase (Plasmodium falciparum 3D7, UniProt Q8II92).
T4 sequence (Q8II92 whole entry): T2 sequence (whole entry)
As to the kind of experiment: Inhibitory constant against Plasmodium falciparum deoxyuridine 5'-triphosphate nucleotidohydrolase expressed in Escherichia coli BL21 (DE3) cells. In short, it runs like this:
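Recombinant PfdUTPase expressed in E. coli BL21(DE3) and purified by phosphocellulose and gel filtration to ~96% purity. Continuous stopped-flow assay following proton release with cresol red/bicine (50:2000 µM, 573 nm). Mix: 30 nM enzyme, 50 µM dUTP, 5 mM MgCl2, 2.5 mM DTT, 1.25 mg/mL BSA, 100 mM KCl. KMapp from integrated Michaelis-Menten fits, plotted against [I] to give Ki.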

Regarding `CC(C)(C)[Si](C)(C)O[C@H]1C[C@H](n2ccc(=O)[nH]c2=O)O[C@@H]1CO`, the Ki in assay [1] stood at 119 µM; in assay [7], 114 µM; in assay [9], 648 µM. The half-inhibitory concentration (IC50) was more than 263 µM in [2]; 83 µM in [3]; more than 88 µM in assay [4]; more than 263 µM in [5]; more than 15 µM in [8]. In assay [6], the SI worked out at 0.2.
As for `CS(=O)(=O)NCC1OC(n2ccc(=O)[nH]c2=O)CC1O` (stereo not given), the Ki was more than 1000 µM in assay [1], more than 1000 µM in [7] and 178 µM in [9]. Moreover, the IC50 in assay [2] is more than 295 µM; in assay [3] it was 147 µM; in assay [4] it was more than 98 µM; in [5], more than 295 µM; in assay [8], more than 16 µM. The SI in assay [6] is more than 5.
`Cc1ccc(S(=O)(=O)OC[C@H]2O[C@@H](n3ccc(=O)[nH]c3=O)C[C@@H]2O)cc1`: the Ki in assay [1] is more than 1000 µM; in assay [7], more than 1000 µM; in assay [9], 142 µM. In addition, the IC50 in [2] is more than 236 µM; in [3] it was 44 µM; in assay [4], more than 79 µM; in assay [5], more than 236 µM; in [8] it was more than 13 µM. For the same molecule, in assay [6], the SI was more than 7.
For `CC(C)(C)[Si](C)(C)O[C@H]1C[C@H](n2ccc(=O)[nH]c2=O)O[C@@H]1COP(=O)(Oc1ccccc1)Oc1ccccc1`, the Ki in assay [1] is more than 1000 µM; in [7], 116 µM; in [9] it was 597 µM. Also, the concentration for half-maximal inhibition (IC50) in [2] is more than 157 µM; in assay [3] it was 12 µM; in assay [4], more than 17 µM; in assay [5], 10 µM; in [8], 6 µM. The molecule also had an SI in [6] of more than 1.7.
As for `CCOP(=O)(OCC)OC[C@H]1O[C@@H](n2ccc(=O)[nH]c2=O)C[C@@H]1O[Si](C)(C)C(C)(C)C`, the Ki in assay [1] was more than 1000 µM; in assay [7], more than 1000 µM; in assay [9], 340 µM. For the same molecule, the IC50 in [2] was 108 µM; in [3], 35 µM; in assay [4], 63 µM; in [5], 41 µM; in assay [8], more than 10 µM. For the same molecule, the SI in assay [6] is more than 3.
Take `O=C(NCC1OC(n2ccc(=O)[nH]c2=O)CC1O)c1ccccc1` (stereo not given): the Ki in assay [1] was 469 µM; in assay [7], more than 1000 µM; in assay [9], 178 µM. Also, the IC50 in assay [2] was more than 272 µM; in assay [3], 120 µM; in assay [4], more than 91 µM; in [5], more than 272 µM; in assay [8], more than 15 µM. In assay [6], this molecule displayed an SI of 2.6.
Regarding `CCCCC(=O)NCC1OC(n2ccc(=O)[nH]c2=O)CC1O` (stereo not given), the Ki in assay [1] is more than 1000 µM; in [7] it was more than 1000 µM; in assay [9], 189 µM. Also, the IC50 in assay [2] is more than 289 µM; in assay [3], 149 µM; in [4], more than 97 µM; in assay [5], more than 289 µM; in assay [8], more than 16 µM. This molecule also returned an SI in assay [6] of more than 5.
For the molecule `Cc1ccc(S(=O)(=O)NCC2OC(n3ccc(=O)[nH]c3=O)CC2O)cc1` (stereo not given), the Ki in assay [1], in assay [7] and in [9] was more than 1000 µM in each case. In addition, the IC50 in [2] is more than 236 µM; in assay [3] it was 102 µM; in assay [4], more than 79 µM; in [5] it was more than 236 µM; in [8], more than 13 µM.
With `O=C(OC[C@H]1O[C@@H](n2ccc(=O)[nH]c2=O)C[C@@H]1O)c1ccccc1`, the Ki is more than 1000 µM in assay [1], more than 1000 µM in assay [7] and 268 µM in assay [9]. The IC50 in assay [2] is more than 271 µM; in assay [3], 117 µM; in assay [4], more than 90 µM; in [5], more than 271 µM; in [8], more than 15 µM. For the same molecule, the SI in [6] was more than 3.
As to `CCOP(=O)(OCC)OC[C@H]1O[C@@H](n2ccc(=O)[nH]c2=O)C[C@@H]1O`, the values for the Ki in assay [1], in [7] and in [9] were more than 1000 µM, more than 1000 µM and 316 µM, respectively. Moreover, the 50% inhibitory concentration (IC50) was 198 µM in assay [2]; 37 µM in assay [3]; more than 82 µM in assay [4]; more than 247 µM in assay [5]; more than 14 µM in assay [8]. The same molecule registered an SI in [6] of more than 3.
With `CC(=O)OC[C@H]1O[C@@H](n2ccc(=O)[nH]c2=O)C[C@@H]1O`, the results for the Ki in assay [1], in [7] and in assay [9] were more than 1000 µM, more than 1000 µM and 294 µM, respectively. Also, the IC50 in assay [2] is 64 µM; in assay [3], 13 µM; in [4] it was more than 111 µM; in [5] it was 273 µM; in [8], more than 19 µM. Also, the SI in assay [6] was more than 3.
On to `O=c1ccn([C@H]2C[C@H](O)[C@@H](COP(=O)(Oc3ccccc3)Oc3ccccc3)O2)c(=O)[nH]1`, for which the Ki in [1] is 135 µM; in [7], more than 1000 µM; in assay [9] it was 238 µM. The IC50 in [2] was more than 196 µM; in assay [3], 52 µM; in assay [4] it was more than 65 µM; in assay [5], more than 196 µM; in assay [8], more than 11 µM. The molecule also displayed an SI in [6] of 0.6.
In the case of `O=c1ccn([C@H]2C[C@H](F)[C@@H](CO)O2)c(=O)[nH]1`, the IC50 in assay [2] was more than 391 µM; in [3] it was 100 µM; in assay [4] it was more than 391 µM; in assay [5], more than 130 µM; in assay [8] it was more than 21 µM.
On to `CC(C)(C)[Si](C)(C)O[C@H]1C[C@H](n2ccc(=O)[nH]c2=O)O[C@@H]1COC(c1ccccc1)(c1ccccc1)c1ccccc1`, for which the Ki in assay [1] was more than 1000 µM; in assay [7], 454 µM; in assay [9], 515 µM. Moreover, the half-maximal inhibitory concentration (IC50) in assay [2] was more than 154 µM; in assay [3] it was 25 µM; in [4], 17 µM; in assay [5], 247 µM; in [8], 1 µM. Moreover, in assay [6], the SI was more than 1.9.
Take `CC(C)(C)[Si](OCC1OC(n2ccc(=O)[nH]c2=O)CC1F)(c1ccccc1)c1ccccc1` (stereo not given): the values for the Ki in assay [1], in assay [7] and in assay [9] were 808 µM, more than 1000 µM and 89 µM, respectively. Besides, the IC50 is 16 µM in [2], 29 µM in [3], 32 µM in assay [5] and 8.8 µM in [8]. The SI in [6] was determined as 9.1.
Regarding `CC(C)[Si](OC[C@H]1O[C@@H](n2ccc(=O)[nH]c2=O)C[C@@H]1O)(C(C)C)C(C)C`, the Ki in assay [1] was more than 1000 µM; in assay [7], more than 1000 µM; in [9] it was 227 µM. The IC50 in [2] was 25 µM; in assay [3], 8 µM; in [5], 58 µM; in [8], more than 13 µM. In addition, the SI in [6] is more than 4.
Turning to `CC(C)(C)[Si](C)(C)OC1CC(n2ccc(=O)[nH]c2=O)OC1CNC(c1ccccc1)(c1ccccc1)c1ccccc1` (stereo not given), the values for the Ki in assay [1], in [7] and in assay [9] were more than 1000 µM, more than 1000 µM and 313 µM, respectively. The half-inhibitory concentration (IC50) was found to be 7.8 µM in [2], 2.7 µM in assay [3], 97 µM in assay [5] and 1.8 µM in assay [8]. The SI in [6] is more than 3.

By Ki is commonly meant a measure of affinity in units of concentration, obtained from inhibition or displacement. Read a low Ki as a stronger hold on the target. What is called IC50 is the point on the concentration scale where inhibition reaches its midpoint.
